Test results as given in ChEMBL document CHEMBL4765423, “Antikinetoplastid SAR study in 3-nitroimidazopyridine series: Identification of a novel non-genotoxic and potent anti-T. b. brucei hit-compound with improved pharmacokinetic properties” (Eur J Med Chem, 2020).
Converted amounts (≈) assume the structure as drawn.

Tests used:
[1] = Cytotoxicity against human HepG2 cells assessed as reduction in cell viability after 72 hrs by MTT assay; format: cell-based
In short: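 MTT was applied at 0.5 mg/mL for 2 h, formazan was dissolved in DMSO, and absorbance read at 570 nm with a 630 nm reference. Doxorubicin was the positive control. CC50 was taken from the dose-response curve, as the mean of three experiments.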

Leishmania donovani = assay: Antileishmanial activity against Leishmania donovani MHOM/IN/00/DEVI promastigotes assessed as inhibition of parasitic metabolic activity measured after 72 hrs by MTT assay; format: functional, organism-based
In short: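 Log-phase promastigotes at 10⁶/mL were grown in Schneider's medium with 20% FCS at 27 °C. Compound was added from DMSO stock (final <0.5% v/v), in duplicate, for 72 h. Metabolic activity was read by MTT (4 h, 27 °C) and absorbance at 570 nm. EC50 came from non-linear dose-response regression, as the mean of ≥3 independent experiments.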

[2] = Selectivity index, ratio of CC50 for human HepG2 cells to EC50 for antileishmanial activity against Leishmania donovani MHOM/IN/00/DEVI promastigotes; format: toxicity; conditions: read-out: Ratio CC50/EC50
Leishmania infantum = assay: Antileishmanial activity against Leishmania infantum MHOM/MA/67/ITMAP-263 axenic amastigotes assessed as inhibition of parasitic metabolic activity incubated for 48 hrs by steady Glow reagent based luminescence assay; format: functional, organism-based; conditions: MHOM/MA/67/ITMAP-263, 48 h
In short: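 Luciferase-expressing promastigotes were acidified (pH 5.4, 24 h, 24 °C) and then held 24 h at 37 °C to give axenic amastigotes. These were used at 2×10⁶/mL with compound (DMSO <0.5%), in duplicate, for 48 h at 37 °C. Luciferase luminescence was read. EC50 came from non-linear regression, as the mean of three independent experiments.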

[3] = Selectivity index, ratio of CC50 for human HepG2 cells to EC50 for antileishmanial activity against Leishmania infantum MHOM/MA/67/ITMAP-263 axenic amastigotes; format: toxicity; conditions: read-out: Ratio CC50/EC50
[4] = test system: Trypanosoma brucei brucei; assay: Antitrypanosomal activity against bloodstream form Trypanosoma brucei brucei AnTat 1.9 trypomastigotes assessed as reduction in parasite viability incubated for 69 hrs by Alamar Blue dye based assay; format: functional, organism-based; conditions: AnTat 1.9, 69 h
In short: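 BSF parasites were cultured in MEM/Baltz medium with 20% heat-inactivated horse serum, mercaptoethanol, L-cysteine and bathocuproine, at 37 °C and 5% CO₂. Cells were seeded at 2000 parasites/100 µL with compound from DMSO, in duplicate, for 69 h. Alamar Blue was added for 5 h and fluorescence read (ex 530/em 590 nm). EC50 came from non-linear regression over three independent experiments.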

[5] = Selectivity index, ratio of CC50 for human HepG2 cells to EC50 for Trypanosoma brucei brucei trypomastigotes AnTat 1.9; format: toxicity; conditions: read-out: Ratio CC50/EC50
[6] = test system: Trypanosoma brucei brucei; assay: Antitrypanosomal activity against blood stream form of wild type Trypanosoma brucei brucei S427 trypomastigotes assessed as inhibition of parasite growth; format: functional, organism-based
In short: (§1)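 Bloodstream-form single marker S427 (T7RPOL TETR NEO) grown at 37 °C in HMI9-T with 2.5 µg/mL G418. The NTR1-overexpressing line is additionally kept in 2.5 µg/mL phleomycin and induced with 1 µg/mL tetracycline 48 h before testing.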

[7] = test system: Trypanosoma brucei brucei; assay: Antitrypanosomal activity against blood stream form of Trypanosoma brucei brucei S427 trypomastigotes overexpressing NTR1 assessed as inhibition of parasite growth; format: functional, organism-based; in short: as §1
[8] = test system: Trypanosoma brucei brucei; assay: Selectivity index, ratio of EC50 for antitrypanosomal activity against blood stream form of wild type Trypanosoma brucei brucei S427 trypomastigotes to EC50 for antitrypanosomal activity against blood stream form of Trypanosoma brucei brucei S427 trypomastigotes overexpressing NTR1; format: functional
[9] = test system: Trypanosoma brucei brucei; assay: Potency index, ratio of nifurtimox EC50 to compound EC50 for antitrypanosomal activity against blood stream form of wild type Trypanosoma brucei brucei S427 trypomastigotes; format: functional
Albumin = Albumin (Homo sapiens, UniProt P02768); assay: Binding affinity to human albumin incubated for 4 hrs by LC-MS analysis; format: ADME; conditions: read-out: PB (converted)
[10] = Microsomal stability in CD-1 mouse liver microsomes assessed as half life in presence of NADP measured up to 40 mins by LC-MS analysis; format: ADME, Microsome
In short: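 Compound was incubated in duplicate with female CD-1 mouse microsomes at 37 °C in 50 mM phosphate, pH 7.4. An NADP-regenerating system was present (MgCl₂ 5 mM, NADP 1 mM, G6PDH 0.4 U/mL, G6P 5 mM).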

[11] = Thermodynamic solubility of the compound in phosphate buffer at pH 7.4 incubated for 24 hrs under shaking condition by shake flask method; format: physicochemical; conditions: read-out: Therm_solubility
In short: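 The miniaturized shake-flask method used 20 mM DMSO stock diluted into phosphate buffer at pH 7.4 (n = 4). Tubes were shaken 24 h at room temperature and centrifuged. Supernatant was mixed 1:1 with acetonitrile and quantified by UV, with calibration at 370 nm.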

[12] = Permeability of the compound in pH 7.4 Prisma HT buffer at 100 uM incubated for 4 hrs by PAMPA-BBB assay method
[13] = Cmax in Swiss mouse at 100 mg/kg, po by LC-MS/MS analysis; format: ADME, organism-based; set-up: route oral, dose 100 mg/kg; conditions: in vivo
In short: (§2)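 Mice were given oral doses of 100 mg/kg. Plasma Cmax, Tmax, half-life, AUC0-inf and clearance were derived from this.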

[14] = Tmax in Swiss mouse at 100 mg/kg, po by LC-MS/MS analysis; format: ADME, organism-based; conditions: in vivo; in short: as §2
[15] = Half life in Swiss mouse at 100 mg/kg, po by LC-MS/MS analysis; format: ADME, organism-based; conditions: in vivo; in short: as §2
[16] = AUC (0 to infinity) in Swiss mouse at 100 mg/kg, po by LC-MS/MS analysis; format: ADME, organism-based; set-up: time infinity, route oral, dose 100 mg/kg; conditions: in vivo; in short: as §2
[17] = Clearance in Swiss mouse at 100 mg/kg, po by LC-MS/MS analysis; format: ADME, organism-based; conditions: in vivo; in short: as §2
[18] = Toxicity in orally dosed Swiss mouse administered once daily for 5 days; format: organism-based; conditions: in vivo, po, time 5 day
In short: (§3)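 Four mice received compound at 100 mg/kg by oral gavage once daily for 5 days, followed by a follow-up period.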

[19] = Toxicity in Swiss mouse assessed as lesions on kidney at 100 mg/kg, po administered once daily for 5 days; format: organism-based; conditions: in vivo, 120 h, time 5 day; in short: as §3
[20] = Toxicity in Swiss mouse assessed as lesions on liver at 100 mg/kg, po administered once daily for 5 days; format: organism-based; conditions: in vivo, 120 h, time 5 day; in short: as §3
[21] = Toxicity in Swiss mouse assessed as lesions on brain at 100 mg/kg, po administered once daily for 5 days; format: organism-based; conditions: in vivo, 120 h, time 5 day; in short: as §3
[22] = Toxicity in Swiss mouse assessed as lesions on heart at 100 mg/kg, po administered once daily for 5 days; format: organism-based; conditions: in vivo, 120 h, time 5 day; in short: as §3
[23] = Toxicity in Swiss mouse assessed as lesions on lung at 100 mg/kg, po administered once daily for 5 days; format: organism-based; conditions: in vivo, 120 h, time 5 day; in short: as §3
CHO-K1 = assay: Genotoxicity in CHOK1 cells assessed as increase in micronucleated cells at 0.01 to 0.5 mM in presence or absence of S9 fraction measured after 3 hrs by Giemsa staining based micronucleus assay; format: toxicity, cell-based, Cricetulus griseus; conditions: chinese hamster, cho-k1, 3 h, 500 µM, dose 0.01-0.5 mM
In short: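 CHO-K1 cells in McCoy's 5A were exposed 3 h to 0.01–0.5 mM compound, with or without 10% S9 mix, in duplicate. Cells then received cytochalasin B (3 µg/mL) for 21 h and were methanol-fixed and Giemsa-stained. Micronuclei were scored in 1000 binucleated cells per well, and CBPI and cytostasis were also determined. A χ² test was run against the negative control.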

HepG2 = assay: Genotoxicity in human HepG2 cells assessed as induction of DNA damage at 5 to 20 uM incubated for 2 to 72 hrs by alkaline comet assay; format: toxicity, cell-based; conditions: hepg2, 20 µM, dose lower 5 µM, time lower 2 hrs, dose upper 20 µM, time upper 72 hrs
In short: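 HepG2 cells were exposed to 5, 10 and 20 µM compound for 2, 24 or 72 h. Methyl methanesulfonate was the positive control, and read-out was % DNA in tail.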

[24] = Aqueous solubility of compound; format: physicochemical; conditions: buffer
[25] = Electrochemical behavior of the compound assessed as redox potential corrected toward normal hydrogen electrode by cyclic voltammetry

Albumin, sequence (P02768 whole entry): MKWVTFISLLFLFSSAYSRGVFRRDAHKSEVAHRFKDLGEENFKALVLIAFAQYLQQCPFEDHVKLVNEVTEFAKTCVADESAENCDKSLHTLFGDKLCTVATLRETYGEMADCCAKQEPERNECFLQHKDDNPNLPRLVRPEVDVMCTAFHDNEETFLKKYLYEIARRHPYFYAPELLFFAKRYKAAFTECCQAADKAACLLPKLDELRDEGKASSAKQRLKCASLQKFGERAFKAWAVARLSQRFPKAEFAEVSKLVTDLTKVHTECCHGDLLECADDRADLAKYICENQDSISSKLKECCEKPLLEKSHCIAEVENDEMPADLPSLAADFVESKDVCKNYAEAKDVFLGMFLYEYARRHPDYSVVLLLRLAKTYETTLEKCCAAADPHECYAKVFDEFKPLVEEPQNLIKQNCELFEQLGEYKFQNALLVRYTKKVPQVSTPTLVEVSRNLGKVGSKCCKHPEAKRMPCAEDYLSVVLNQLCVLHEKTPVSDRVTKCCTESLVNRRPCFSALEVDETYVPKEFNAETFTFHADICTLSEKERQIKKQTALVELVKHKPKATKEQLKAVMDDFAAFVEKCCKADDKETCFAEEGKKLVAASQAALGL

SMILES: CS(=O)(=O)Cc1nc2c(Br)cc(Cl)cn2c1[N+](=O)[O-]
- CC50 at 72 h [1]: 45000 nM
- EC50 (Leishmania donovani): 5700 nM
- selectivity ratio [2]: 7.9
- EC50 (Leishmania infantum): > 25000 nM
- selectivity ratio [3]: < 1.8
- EC50 [4]: 17 nM
- selectivity ratio [5]: 2650
- EC50 [6]: 65 nM
- EC50 [7]: 16 nM
- Ratio EC50 [8]: 4
- Ratio EC50 [9]: 30
- fraction unbound at 4 h (Albumin): 0.231
- half-life [10]: > 0.667 h
- solubility thermodynamic at 24 h [11]: 25.8 µM (≈ 9.51 µg/mL)
- Papp at 4 h, 100 µM [12]: 8.42 ×10⁻⁶ cm/s
- Cmax [13]: 741 ng/mL
- Tmax [14]: 5 h
- half-life [15]: 7.7 h
- AUC(0-inf) [16]: 7060 ng·h/mL
- CL/F [17]: 0.0085 mL/min
- NOAEL at 120 h [18]: 100 mg/kg/day
- Activity [19]: Non-Toxic
- Activity [20]: Non-Toxic
- Activity [21]: Non-Toxic
- Activity [22]: Non-Toxic
- Activity [23]: Non-Toxic
- Activity (CHO-K1): Non-Toxic
- Activity (HepG2): Non-Toxic
- solubility [24]: Soluble
- Activity [25]: -0.6 V
